Assay results from ChEMBL document CHEMBL1128287, “Ketanserin analogues: the effect of structural modification on 5-HT2 serotonin receptor binding” (J Med Chem, 1995).

Legend:
[1] = target: T1, 5-hydroxytryptamine receptor 2C (Rattus norvegicus, UniProt P08909); experiment: Binding affinity against 5-hydroxytryptamine 2C receptor
T1 sequence (P08909 whole entry): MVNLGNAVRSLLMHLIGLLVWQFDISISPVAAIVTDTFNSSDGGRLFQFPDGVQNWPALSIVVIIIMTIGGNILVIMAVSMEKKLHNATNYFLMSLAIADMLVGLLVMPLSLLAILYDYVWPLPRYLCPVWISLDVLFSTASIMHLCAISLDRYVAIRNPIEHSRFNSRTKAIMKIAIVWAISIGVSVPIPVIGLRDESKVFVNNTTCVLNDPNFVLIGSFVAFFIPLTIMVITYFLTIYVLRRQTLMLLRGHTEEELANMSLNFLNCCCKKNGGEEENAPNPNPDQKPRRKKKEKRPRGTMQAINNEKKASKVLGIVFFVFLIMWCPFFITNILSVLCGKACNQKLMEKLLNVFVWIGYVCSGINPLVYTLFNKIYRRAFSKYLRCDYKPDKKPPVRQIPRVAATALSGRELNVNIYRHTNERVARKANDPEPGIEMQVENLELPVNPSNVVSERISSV
Procedure, shortened: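 Washed brain membranes in Tris-HCl/MgCl2 pH 7.4 with ascorbate and pargyline. Triplicate tubes held 10 mg wet tissue, 1 nM [³H]-mesulergine, and 100 nM spiperone in every tube to block 5-HT2A sites. Nonspecific binding was defined with 1.0 μM mianserin. Incubated 15 min at 37 °C, then filtered and counted. Ki came from IC50 corrected for radioligand concentration and KD.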

[2] = target: Serotonin receptor 2a and 2c (5HT2A and 5HT2C) (Rattus norvegicus) (UniProt P08909+P14842); experiment: Selectivity as the ratio of Ki value towards 5-hydroxytryptamine 2C receptor to that of 5-hydroxytryptamine 2A receptor; format: protein assay
Chain of Serotonin receptor 2a and 2c (5HT2A and 5HT2C) (Rattus norvegicus) (P14842 whole entry, looked up, one chain of several): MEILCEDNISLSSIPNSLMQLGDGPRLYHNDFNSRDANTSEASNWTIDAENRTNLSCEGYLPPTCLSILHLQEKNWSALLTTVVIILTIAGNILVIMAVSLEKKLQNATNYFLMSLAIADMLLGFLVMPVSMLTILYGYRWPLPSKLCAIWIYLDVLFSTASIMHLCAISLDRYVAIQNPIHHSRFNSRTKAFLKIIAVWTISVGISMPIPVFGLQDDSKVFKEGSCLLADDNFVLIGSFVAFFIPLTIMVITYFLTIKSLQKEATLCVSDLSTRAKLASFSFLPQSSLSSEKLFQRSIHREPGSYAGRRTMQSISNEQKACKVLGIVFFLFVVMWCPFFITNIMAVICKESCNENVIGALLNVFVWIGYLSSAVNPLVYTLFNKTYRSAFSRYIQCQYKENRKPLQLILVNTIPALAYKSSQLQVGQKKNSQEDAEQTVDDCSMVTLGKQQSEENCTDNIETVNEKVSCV

[3] = target: 5-hydroxytryptamine receptor 2A (Rattus norvegicus, UniProt P14842); experiment: Binding affinity against 5-hydroxytryptamine 2A receptor
Chain of 5-hydroxytryptamine receptor 2A (P14842 whole entry): as the sequence (P14842 whole entry, looked up, one chain of several) above
Procedure, shortened: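 Brain tissue homogenized in Tris-HCl 50 mM, MgCl2 10 mM, pH 7.4, then washed, incubated 15 min at 37 °C, and resuspended with 0.1% ascorbate and 10⁻⁵ M pargyline. Triplicate tubes held 5 mg wet tissue and 0.4 nM [³H]-ketanserin, with 1.0 μM cinanserin defining nonspecific binding. Incubated 15 min at 37 °C, then filtered. Ki = IC50/(1 + D*/KD*).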

Structure (SMILES)	Ki [1] [nM]	Selectivity [2]	Ki [3] [nM]
OC(c1ccc(F)cc1)C1CCN(CCc2ccccc2)CC1 (stereo unspecified)	1520	460	3
O=C(c1ccccc1)C1CCN(CCc2ccccc2)CC1	800	83	9.6
C(=C(\c1ccccc1)C1CCN(CCc2ccccc2)CC1)/c1ccccc1	–	–	19
O=C(c1ccccc1)C1CCN(CCCCc2ccccc2)CC1	2400	240	10
c1ccc(CCCCN2CCC(Cc3ccccc3)CC2)cc1	4120	34	120
O=C(c1ccccc1)N1CCN(CCCCc2ccccc2)CC1	8520	47	180
OC(c1ccccc1)C1CCN(CCc2ccccc2)CC1 (stereo unspecified) [GLEMANSERIN]	830	330	2.5
O=C(c1ccc(F)cc1)C1CCN(CCc2ccccc2)CC1	–	17	8.5
c1ccc(CCN2CCC(Cc3ccccc3)CC2)cc1	1760	80	22
O=c1[nH]c2ccccc2c(=O)n1CCN1CCC(C(c2ccccc2)c2ccccc2)CC1	52	3	18
C(/Cc1ccccc1)=C(\c1ccccc1)C1CCN(CCCCc2ccccc2)CC1	1390	14	100
c1ccc(CCCCN2CCN(Cc3ccccc3)CC2)cc1	> 10000	> 40	240
c1ccc(CCN2CCC(=C(c3ccccc3)c3ccccc3)CC2)cc1	29	4	6.9
CN1CCC(C(=O)c2ccccc2)CC1	> 10000	> 16	600
O=c1[nH]c2ccccc2c(=O)n1CCN1CCN(C(c2ccccc2)c2ccccc2)CC1	635	10	65
CN1CCN(C(=O)c2ccccc2)CC1	> 10000	–	> 10000
OC(c1ccc(F)cc1)C1CCN(CCCCc2ccccc2)CC1 (stereo unspecified)	6600	52	126
c1ccc(CCCCN2CCC(=C(c3ccccc3)c3ccccc3)CC2)cc1	220	11	20
O=C(c1ccc(F)cc1)C1CCN(CCCCc2ccccc2)CC1	–	120	5.3
Fc1ccc(CC2CCN(CCc3ccccc3)CC2)cc1	2000	110	18
Fc1ccc(CC2CCN(CCCCc3ccccc3)CC2)cc1	2740	70	40
OC(c1ccccc1)C1CCN(CCCCc2ccccc2)CC1 (stereo unspecified)	> 10000	> 35	265
